Assay outcomes as filed in PubChem BioAssay.
An excerpt weighted towards active compounds, which were near 1.5% of everything screened.
ABHD4 inh – ABHD4 inhibitors, primary screen, biochemical, fluorescence polarization, mouse; AID 720543, 2013; inhibition, % at 8.92 µM; (Lyso)-N-acylphosphatidylethanolamine lipase (Mus musculus), Q8VD66; purified mABHD4, FP-Rh probe fluorescence polarization; actives 0.54% (n = 370,000);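 active means inhibition exceeding the mean over every tested compound plus 3 SD, cut at about 30% in these data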;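 further: 0% = plate median of compound wells and 100% = S159A mutant with DMSO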
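Test system: mABHD4 protein; Read-out basis: % inhibition; Incubation: 45 min + 60 min at 25 °C; Repeats: single replicate; Technique: fluorescence polarization with parallel and perpendicular emission, 525/598 nm; Compound: 8.92 µM, single dose; Benchmarks: full inhibition S159A mutant plus DMSO, zero as sample-well median.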
HTRA1 inhibitor – HTRA1 serine protease inhibitors, primary screen, biochemical, fluorescence polarization, HTS. Q92743. actives 0.5% (n = 340,000). AID 504803, 2011. inhibition, % at 5.96 µM. recombinant HTRA1, FP-rhodamine activity-based probe; in the data active means inhibition above about 36%;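 further: 0% = enzyme with DMSO and 100% = wells lacking enzyme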
Target sequence (Q92743 whole entry, looked up): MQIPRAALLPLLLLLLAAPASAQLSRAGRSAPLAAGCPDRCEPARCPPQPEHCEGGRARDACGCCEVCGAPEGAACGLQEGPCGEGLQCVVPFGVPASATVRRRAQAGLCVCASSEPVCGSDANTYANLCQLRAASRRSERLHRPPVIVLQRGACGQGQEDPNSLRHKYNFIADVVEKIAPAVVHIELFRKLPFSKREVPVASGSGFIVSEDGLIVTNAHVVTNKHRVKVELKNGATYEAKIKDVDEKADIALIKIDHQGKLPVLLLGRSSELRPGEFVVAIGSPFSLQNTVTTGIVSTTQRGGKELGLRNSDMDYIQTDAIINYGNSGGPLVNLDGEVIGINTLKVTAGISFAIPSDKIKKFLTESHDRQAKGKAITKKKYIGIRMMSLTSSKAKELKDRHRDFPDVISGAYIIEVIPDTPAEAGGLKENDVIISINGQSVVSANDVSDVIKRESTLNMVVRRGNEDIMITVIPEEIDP
SIAE primary – human SIAE inhibitors, primary screen, biochemical, fluorescence polarization, FP-Rh probe, 1536-well HTS; Sialate O-acetylesterase (Homo sapiens), Q9HAT2; SIAE FP-Rh probe binding; actives 0.69% (n = 370,000); inhibition, % at 9.66 µM;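 active means inhibition above a cutoff: mean of compounds within the control limits plus 3 SD of those, cut at about 17% in these data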;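 further: 0% = plate median of compound wells and 100% = probe without SIAE protein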
TCR CD3 inh – inhibitors of human TCR-CD3 interaction, primary screen, biochemical, fluorescence, TAMRA-labeled TCR probe. actives 0.37% (n = 360,000). inhibition, % at 9.4 µM. T-cell receptor (TCR). AID 651800, 2012; in the data active means inhibition above about 19%;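 further: recombinant mutant TCR 2C K166C tagged with TAMRA read by polarization; 0% = receptor in buffer alone and 100% = receptor with positive control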
DAGLB inhibitor – DAGLB lipase inhibitors, primary screen, biochemical, fluorescence, HTS. Diacylglycerol lipase-beta (Homo sapiens), Q8NCG7. HEK293T DAGLB membrane lysate, EnzChek fluorogenic substrate. inhibition, % at 5.17 µM. actives 0.059% (n = 340,000); in the data active means inhibition above about 34%;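 further: 0% = enzyme with vehicle and 100% = wells lacking enzyme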
DAGLB confirm – DAGLB lipase inhibitors, retest, confirmation, biochemical, fluorescence, HEK293T membranes. actives 73% (n = 190). AID 504445, 2011. shares compounds with DAGLB inhibitor. inhibition, % at 5.17 µM. HEK293T DAGLB membrane lysate, EnzChek fluorogenic substrate;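 active means mean inhibition over triplicate wells above a set limit taken from the primary lipase screen, cut at about 34% in these data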;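 further: 0% = DAGLB with DMSO and 100% = wells lacking DAGLB enzyme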
An asterisk follows results filed as active; . = no result given.

SMILES	ABHD4 inh	HTRA1 inhibitor	SIAE primary	TCR CD3 inh	DAGLB inhibitor	DAGLB confirm
CCCCNc1cccc2c1S(=O)(=O)N[C@@H](CC(C)C)CO2	-1.6	.	-7.0	1.3	.	.
CNc1ccc(N=Nc2cccc3ncccc23)cc1	22.9	21.4	1.4	1.9	34.4*	56.1*
COc1cc(OC)cc(C(=O)NCC2CCN(C(=O)C(=O)c3cccs3)CC2)c1	-12.3	.	-4.2	-5.5	.	.
C[C@H]1COc2cc(NCCO)ccc2S(=O)(=O)N1	3.9	.	3.8	6.9	.	.
Cn1c(COc2ccccc2)nnc1SCC(=O)Nc1ccc(S(=O)(=O)Nc2nccs2)cc1	-2.5	.	-2.8	.	.	.
Cc1cc(N(CCO)CCO)ccc1N=Nc1cc(F)ccc1F	16.1	31.1	6.4	10.8	42.7*	45.0*
Nc1ccc2c(c1)C(=O)c1cc(Cl)c(Cl)cc1-2	15.6	31.0	6.8	3.9	34.2*	39.5*
Cc1ccc(NS(=O)(=O)c2cc([N+](=O)[O-])ccc2NNC(=S)Nc2cccc(Cl)c2)c(C)c1	.	19.4	.	.	44.5*	74.2*
COc1cc(/C=C2\SC(=O)N(c3ccccc3Cl)C2=O)cc([N+](=O)[O-])c1O	7.0	3.7	-1.7	-7.9	41.9*	37.5*
Cc1ccc(O)c(CNc2cccc3cccnc23)c1	7.1	22.1	4.5	-5.8	1.8	.
N#Cc1cccc(C(=O)C(=O)N2CCC(c3ccccc3)CC2)c1	-10.1	.	-7.8	-2.4	.	.
COc1cc2c(cc1OC)C(CNC(=O)C=Cc1cc(OC)c(OC)c(OC)c1)C2 (configuration not stated)	-2.6	-2.2	-9.2	-6.0	2.5	.
Cn1cc(/C=C2\SC(=O)NC2=S)c2ccccc21	9.3	16.3	4.0	-3.8	36.7*	54.1*
COc1ccccc1Cc1c(-c2ccc(F)cc2)nc2c3ccccc3ccn12	-11.4	.	-1.5	1.4	.	.
O=C(NCCc1c[nH]c2ccccc12)c1ccccc1	2.3	2.3	7.6	-6.5	-2.6	.
COC(=O)c1cc2c(c3c4cc(C)ccc4n(S(=O)(=O)c4ccc(OC)cc4)c13)C(=O)N(Cc1ccccc1OC)C2	1.5	.	-4.2	6.6	.	.
CC1=NN(c2ccccc2)C(=O)/C1=C\C=C1/N(C)c2ccccc2C1(C)C	3.7	10.5	-2.1	-3.0	40.1*	61.3*
CCOC(=O)[C@]12CCCC3=C1N(CCC3)C(=O)[C@@H](CC(=O)N1CCC(c3ccccc3)CC1)C2	6.4	.	0.5	.	.	.
CON(C)C(=O)C(C)(C)CC#CCN(CC#Cc1ccccc1)S(=O)(=O)c1ccc(C)cc1	-3.6	.	-7.8	-10.5	.	.
CCOc1cccc2sc(Cl)nc12	-6.3	1.4	-3.2	4.3	-4.4	.
CCOC(=O)CC[C@@]1(C(=O)OCC)C[C@@H](CC(=O)N2CCCC2)C(=O)N2CCCC=C21	-9.9	.	-2.1	.	.	.
N=C1C(c2nc3ccccc3s2)=C(O)CN1NC(=O)c1ccccc1[N+](=O)[O-]	-4.7	-0.8	-2.9	5.8	37.4*	52.6*
CCCCOCC1CN(CCCC)S(=O)(=O)c2c(Oc3ccc(C)cc3)cccc2O1 (configuration not stated)	2.4	.	3.8	5.7	.	.
CC1=CC(=O)c2ccccc2C1=O	2.5	1.8	-1.3	9.5	0.7	.
O=C1/C(=C/c2ccc(O)c(O)c2)SC(=S)N1Nc1ccccc1	.	-37.9	.	.	40.0*	29.7
CC1=NN(c2ccc(Cl)cc2)C(=O)/C1=C\c1cccn1-c1ccc(S(N)(=O)=O)cc1	5.7	6.9	11.3	9.1	36.5*	28.2
O=C(NN1C(=O)/C(=C/c2ccc(O)c(O)c2)SC1=S)c1ccccc1	-41.8	-56.3	-97.5	-64.9	38.6*	32.0
